Measurements reported in PubChem BioAssay AID743257 (The Scripps Research Institute Molecular Screening Center, 2014).
The campaign covered roughly 2,900 compounds. About 1,900 (66%) were called active.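 Rule for the calls: active = mean inhibition across replicates above the hit cutoff set in the primary screen (cut at about 8.5% in these data); inactive = the rest.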 The set was probably picked from earlier hits. Not all results are given here.

molecular target: Disintegrin and metalloproteinase domain-containing protein 17 (Homo sapiens) (UniProt P78536); assay: ADAM17 inhibitors, hit retest, confirmation, biochemical, QFRET peptide cleavage (AID 743257); conditions: recombinant ADAM17, EDANS/DABCYL QFRET peptide cleavage; at 6.95 µM; hits give high values;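 note: 0% = DMSO wells and 100% = marimastat wells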
Procedure, shortened: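 Material: Human ADAM17 enzyme, FRET peptide cleavage | Buffer or medium: 50 mM HEPES pH 7.5, 0.01% Brij | Doses: 6.95 µM compound, single dose | Schedule: 30 min preincubation, 3 h reaction | Technique: Fluorescence at ex 359 nm, em 460 nm | Read-out: Percent inhibition | Benchmarks: DMSO wells and 1 µM marimastat wells as references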

Chain of Disintegrin and metalloproteinase domain-containing protein 17 (Homo sapiens) (P78536 215-824 limits assumed): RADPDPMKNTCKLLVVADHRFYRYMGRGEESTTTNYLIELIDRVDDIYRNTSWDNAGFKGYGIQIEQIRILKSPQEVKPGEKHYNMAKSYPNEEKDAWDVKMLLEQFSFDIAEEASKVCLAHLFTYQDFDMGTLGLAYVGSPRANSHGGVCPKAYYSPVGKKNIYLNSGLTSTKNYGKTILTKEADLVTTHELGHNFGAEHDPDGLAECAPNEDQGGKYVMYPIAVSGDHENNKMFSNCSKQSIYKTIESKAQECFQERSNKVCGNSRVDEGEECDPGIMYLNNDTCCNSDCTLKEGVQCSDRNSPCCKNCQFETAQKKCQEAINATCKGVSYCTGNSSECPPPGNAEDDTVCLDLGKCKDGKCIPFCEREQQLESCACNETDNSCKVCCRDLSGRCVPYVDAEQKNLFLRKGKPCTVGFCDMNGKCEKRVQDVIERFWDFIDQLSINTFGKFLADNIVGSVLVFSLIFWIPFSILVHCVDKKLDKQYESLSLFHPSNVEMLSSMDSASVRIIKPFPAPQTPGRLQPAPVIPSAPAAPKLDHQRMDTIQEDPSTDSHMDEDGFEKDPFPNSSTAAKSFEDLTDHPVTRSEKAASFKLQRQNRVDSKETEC

inhibition, inactive:
COc1cc(/C=N/n2c(C)n[nH]c2=S)ccc1OCc1ccccc1 0.43%
Cc1ccc(S(=O)(=O)NCCSc2ccccc2)cc1[N+](=O)[O-] 7.81%
Cc1ccc(/C=N/NC(=O)CSc2nc3ccccc3o2)cc1 6%
CC[C@@]12C(=O)N(c3ccccc3)C(=O)N1[C@H](c1ccc(Br)cc1)[C@@H]1C(=O)N(C(C)(C)C)C(=O)[C@@H]12 2.65%
Cc1cc(C)cc(NC(=S)NCCc2c[nH]c3ccccc23)c1 8.25%
Cc1nnc(SCC(=O)Nn2cnnc2)s1 1%
COc1ccc(C(=O)C2CCCN(S(=O)(=O)c3cccc(C)c3)C2)c(C)c1 (configuration not stated) 6.46%
CCOc1ccccc1C1CC(c2cccc(NS(C)(=O)=O)c2)=NN1C(=O)c1ccccc1 (configuration not stated) 3.69%
COc1ccc(C(CNC(=O)c2cc(S(=O)(=O)Nc3cccc(C)c3)ccc2C)N2CCCC2)cc1 (configuration not stated) 2.1%
O=C(Nc1ccc(C(=O)NCc2ccccc2Cl)cc1)C1=CSCCO1 4.43%
N/C(Cc1ccc([N+](=O)[O-])cc1)=N\OC(=O)COc1ccc2ccccc2c1 6.36%
Cc1onc(C(=O)NN)c1-c1csc(COc2ccccc2)n1 3.32%
COC(=O)c1c(C)[nH]c(C(=O)/C=C/c2ccc(Cl)cc2)c1C -5.64%
C[C@@H]1CN([C@H](C)CO)C(=O)c2cc(-c3ccc(F)cc3)cnc2O[C@H]1CN(C)C(=O)c1ccc(F)cc1 8.52%
COc1ccc(C(N)c2csc(NC(=O)Nc3cccc(C(F)(F)F)c3)n2)cc1 (configuration not stated) 6.58%
COCCNC(=O)C(c1ccc(C)o1)N(Cc1ccccc1)C(=O)Cn1nnc2ccccc21 (configuration not stated) 1.74%
CCCn1nc(C(=O)NNC(=O)CSCC(=O)Nc2cc(C)on2)c2ccccc2c1=O 0.67%
CCOc1ccc(OCC)c(-c2c(=O)n(OCc3ccc(Cl)cc3)c3ccccc3[n+]2[O-])c1 2.59%
COc1ccc(CN(C)C(=O)CC(c2ccccc2)c2ccccc2)cc1 5.73%
C#CCN(C[C@H]1[C@H](OC(=O)NC2CCCC2)[C@H](OC(=O)NC2CCCC2)C[C@H]2C(=O)N(c3ccccc3)C(=O)[C@@H]12)S(=O)(=O)c1ccc(C)cc1 8.59%
CCOc1ccc(N2C(=O)CC(N(CCc3ccc(OC)c(OC)c3)C(=S)Nc3ccccc3)C2=O)cc1 (configuration not stated) 2.05%
O=C(CSc1nnc(Nc2ccccc2)s1)Nc1cccnc1Cl 4.72%
COc1ccc(CC(=O)c2ccc(O)cc2O)cc1OC 1.45%

inhibition, active:
Cc1sc2nc(SCC(=O)c3ccc(O)c(O)c3)n(Cc3ccco3)c(=O)c2c1C 12.6%
COc1ccc(Cn2cc(CN3CCS(=O)(=O)N(Cc4ccc(-c5cccc(Cl)c5)cc4)C(C)C3=O)nn2)cc1 (configuration not stated) 11.2%
CC(C)(C)OC(=O)CNC(=O)c1[nH]cnc1C(=O)N[C@@H](Cc1ccccc1)C(=O)OCc1ccccc1 20.1%
Cc1ccc(-n2c(COc3ccccc3)nnc2SCC(=O)Nc2ccc3c(c2)OCCO3)cc1 15.9%
COc1cc(C2CC(=O)N3CN(Cc4ccccc4)CSC3=C2C#N)ccc1OCc1ccccc1 (configuration not stated) 15.8%
Cc1ccc(S(=O)(=O)N2CCN(C(=O)COC(=O)c3c(C)cc(C)cc3C)CC2)c(C)c1 9.17%
O=C(C[C@H]1C(=O)N(c2ccc(F)c(F)c2)C[C@@H]1Cc1ccccc1)Nc1ccccc1 14.1%
Cc1ccc(NC(=S)NNC(=O)CSc2nnc(SCc3ccccc3Cl)s2)cc1 13.7%
CC(=O)Nc1ccc(S(=O)(=O)N2CCN(CCCOc3cc(C)ccc3C)CC2)cc1 9.43%
CC(C)(C)N1C(=O)[C@H]2[C@@H](c3ccc(Br)cc3)N3C(=O)N(c4cccc(Cl)c4)C(=O)[C@@]3(C)[C@H]2C1=O 12.8%
CC(C)C(=O)Nc1cccc(NC(=S)NC(=O)C(c2ccccc2)c2ccccc2)c1 17.6%
O=C(Cc1ccc(Cl)c(Cl)c1)Nc1ccc(SC(F)F)cc1 25.1%
CC(C)N(C(=O)[C@H]1C[C@H](CC(=O)NC(C)(C)C)C(=O)N2CCc3c([nH]c4ccc(Cl)cc34)[C@]12C)C(C)C 8.88%
CCOC(=O)c1c(Cc2ccc(Cl)cc2)c[nH]c1C 9.85%
CC(=O)Nc1ccc(S(=O)(=O)Oc2ccc(Br)cc2C(=S)N2CCOCC2)cc1 9.82%
Cn1nc(C(F)(F)F)c(C(=O)Nc2cccc(C(F)(F)F)c2)c1SCc1ccc(Cl)cc1 19.4%
CC(C)(C)c1ccc(S(=O)(=O)NCC2CCN(C(=O)C(=O)c3cc4ccccc4o3)CC2)cc1 15.1%
O=C(OCc1ccc(-c2ccccc2)cc1)c1cccc(O)c1 15.7%
C=CC[C@H](CC(=O)N(CCO)Cc1ccccc1)C(=O)N[C@@H](COC(=O)[C@@H](CC=C)Cc1ccc(F)cc1)Cc1ccccc1 14.8%
O=C1[C@H]2[C@@H](c3ccc(C(F)(F)F)cc3)N[C@]3(CCCN(Cc4ccc(Br)cc4)C3=O)[C@H]2C(=O)N1Cc1ccccc1 19.6%
Cc1ccc(C(=O)Nc2ccc(C)c(S(=O)(=O)N(C)C)c2)s1 10.8%
O=C1/C(=C\c2ccsc2)NC(=S)N1c1ccccc1 8.92%
O=C(CN1CCN(c2nc(-c3ccccc3)cs2)CC1)NCc1ccc2c(c1)OCO2 12.5%
O=C(COC(=O)c1ccccc1)Nc1ccccc1Sc1ccccc1 10.7%
O=C(CSCc1ccc(Br)cc1)Nc1ccc(S(=O)(=O)N2CCCCCC2)cc1 12.6%
COc1ccc([C@@H]2[C@@H]3C(=O)N(C(C)(C)C)C(=O)[C@@H]3[C@]3(Cc4ccccc4)C(=O)N(c4cccc(Br)c4)C(=O)N23)cc1 14.3%
Cc1cc(C)cc(NS(=O)(=O)c2ccc(Oc3ncc(C(F)(F)F)cc3Cl)cc2)c1 20.1%
Cc1ccc(OCCOCCOc2ccc(Br)cc2/C=N\NC(=O)c2ccncc2)cc1 16.2%
S=C(NCc1ccc(Cl)cc1)NC12CC3CC(CC(C3)C1)C2 11.1%
